From ChEMBL document CHEMBL1649115, “Enhanced susceptibility to antifungal oligopeptides in yeast strains overexpressing ABC multidrug efflux pumps” (Antimicrob Agents Chemother, 2008)
In brackets after ≈: the same amount, converted by molar mass. Non-standard residues stand in square brackets, D forms with d. Residues, ends and D or L forms follow the SMILES beside them. Phe(3-F) = N[C@@H](Cc1cccc(F)c1)C(=O)O

Assays:
Saccharomyces cerevisiae [1] = experiment: Prodrug stability in wild type Saccharomyces cerevisiae ATCC 9763 assessed as compound cleavage rate measured per mg of protein; format: ADME, organism-based; conditions: in vivo
Candida albicans [2] = experiment: Prodrug stability in wild type Candida albicans 10261 assessed as compound cleavage rate measured per mg of protein; format: ADME, organism-based; conditions: in vivo
Saccharomyces cerevisiae [3] = experiment: Prodrug stability in Saccharomyces cerevisiae ADCDR2 expressing Candida albicans CDR2 efflux pump assessed as compound cleavage rate measured per mg of protein; format: ADME, organism-based; conditions: in vivo
Saccharomyces cerevisiae [4] = experiment: Prodrug stability in Saccharomyces cerevisiae AD12345678 assessed as compound cleavage rate measured per mg of protein; format: ADME, organism-based; conditions: in vivo
Candida albicans [5] = experiment: Prodrug stability in fluconazole sensitive Candida albicans isolate Gu4 assessed as compound cleavage rate measured per mg of protein; format: ADME, organism-based; conditions: in vivo
Method in brief: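 Oligopeptides were incubated with cell extracts of the yeast cells, and their hydrolytic enzymes cleaved them. The amino acids released were quantified by the Cd-ninhydrin method.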

Saccharomyces cerevisiae [6] = experiment: Drug uptake in Saccharomyces cerevisiae ADMDR1 at 50 uM pretreated for 10 mins measured after 60 mins by fluorescamine staining in presence of fluconazole; conditions: in vivo, 1 h
Saccharomyces cerevisiae [7] = experiment: Antifungal activity against Saccharomyces cerevisiae ADCDR1 expressing Candida albicans CDR1 efflux pump in YNPG-proline medium after 24 hrs by microdilution method; format: functional; conditions: ADCDR1, 24 h
Candida albicans [8] = experiment: Antifungal activity against fluconazole sensitive Candida albicans isolate Gu4 in RPMI-1640 buffered medium after 24 hrs by microdilution method; format: functional; conditions: Candida albicans, isolate Gu4, 24 h; read-out: MIC
Method in brief: (§1)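 C. albicans cells were grown in 2% glucose, 1% yeast extract, 1% Bacto peptone medium before testing. […] CARE-2 fingerprinting confirmed that each pair is a single strain.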

Saccharomyces cerevisiae [9] = experiment: Prodrug stability in Saccharomyces cerevisiae ADCDR1 expressing Candida albicans CDR1 efflux pump assessed as compound cleavage rate measured per mg of protein; format: ADME, organism-based; conditions: in vivo
Saccharomyces cerevisiae [10] = experiment: Antifungal activity against Saccharomyces cerevisiae AD12345678 in YNPG-proline medium after 24 hrs by microdilution method; format: functional; conditions: AD12345678, 24 h
Saccharomyces cerevisiae [11] = experiment: Drug uptake in Saccharomyces cerevisiae ADMDR1 expressing Candida albicans MDR1 efflux pump at 200 uM pretreated for 10 mins measured after 60 mins by fluorescamine staining; format: ADME, organism-based; conditions: in vivo, 1 h
Saccharomyces cerevisiae [12] = experiment: Drug uptake in Saccharomyces cerevisiae AD12345678 at 200 uM pretreated for 10 mins measured after 60 mins by fluorescamine staining in presence of fluconazole; format: ADME, organism-based; conditions: in vivo, 1 h
Saccharomyces cerevisiae [13] = experiment: Prodrug stability in Saccharomyces cerevisiae ADMDR1 expressing Candida albicans MDR1 efflux pump assessed as compound cleavage rate measured per mg of protein; format: ADME, organism-based; conditions: in vivo
Saccharomyces cerevisiae [14] = experiment: Drug uptake in Saccharomyces cerevisiae ADCDR2 expressing Candida albicans CDR2 efflux pump at 200 uM pretreated for 10 mins measured after 60 mins by fluorescamine staining; format: ADME, organism-based; conditions: in vivo, 1 h
Saccharomyces cerevisiae [15] = experiment: Antifungal activity against Saccharomyces cerevisiae ADMDR1 expressing Candida albicans MDR1 efflux pump in YNPG-proline medium after 24 hrs by microdilution method; format: functional; conditions: ADMDR1, 24 h
Candida albicans [16] = experiment: Antifungal activity against fluconazole sensitive Candida albicans isolate B3 in RPMI-1640 buffered medium after 24 hrs by microdilution method; format: functional; conditions: Candida albicans, isolate B3, 24 h; read-out: MIC; method in brief: as §1
Candida albicans [17] = experiment: Antifungal activity against wild type Candida albicans 10261 in RPMI-1640 buffered medium after 24 hrs by microdilution method; format: functional; conditions: Candida albicans, 10261, 24 h; read-out: MIC; method in brief: as §1
Saccharomyces cerevisiae [18] = experiment: Antifungal activity against Saccharomyces cerevisiae ADCDR2 expressing Candida albicans CDR2 efflux pump in YNPG-proline medium after 24 hrs by microdilution method; format: functional; conditions: ADCDR2, 24 h
Saccharomyces cerevisiae [19] = experiment: Drug uptake in Saccharomyces cerevisiae ADCDR2 at 200 uM pretreated for 10 mins measured after 60 mins by fluorescamine staining in presence of fluconazole; format: ADME, organism-based; conditions: in vivo, 1 h
Saccharomyces cerevisiae [20] = experiment: Antifungal activity against wild type Saccharomyces cerevisiae ATCC 9763 in YNPG-proline medium after 24 hrs by microdilution method; format: functional; conditions: ATCC 9763, 24 h
Candida albicans [21] = experiment: Prodrug stability in fluconazole sensitive Candida albicans isolate B3 assessed as compound cleavage rate measured per mg of protein; format: ADME, organism-based; conditions: in vivo
Saccharomyces cerevisiae [22] = experiment: Drug uptake in Saccharomyces cerevisiae ADCDR1 expressing Candida albicans CDR1 efflux pump at 200 uM pretreated for 10 mins measured after 60 mins by fluorescamine staining; format: ADME, organism-based; conditions: in vivo, 1 h
Saccharomyces cerevisiae [23] = experiment: Drug uptake in Saccharomyces cerevisiae AD12345678 at 200 uM pretreated for 10 mins measured after 60 mins by fluorescamine staining; format: ADME, organism-based; conditions: in vivo, 1 h
Candida albicans [24] = experiment: Antifungal activity against fluconazole resistant Candida albicans isolate B4 overexpressing MDR1 in RPMI-1640 buffered medium after 24 hrs by microdilution method; format: functional; conditions: Candida albicans, isolate B4, 24 h; read-out: MIC; method in brief: as §1
Saccharomyces cerevisiae [25] = experiment: Drug uptake in Saccharomyces cerevisiae ADCDR1 at 200 uM pretreated for 10 mins measured after 60 mins by fluorescamine staining in presence of fluconazole; format: ADME, organism-based; conditions: in vivo, 1 h
Candida albicans [26] = experiment: Antifungal activity against fluconazole resistant Candida albicans isolate Gu5 overexpressing CDR1 and CDR2 in RPMI-1640 buffered medium after 24 hrs by microdilution method; format: functional; conditions: isolate Gu5, 24 h
Method in brief: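 C. albicans cells were grown in 2% glucose, 1% yeast extract, 1% Bacto peptone medium before testing. CARE-2 fingerprinting confirmed that each pair is a single strain.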

Saccharomyces cerevisiae [27] = experiment: Antifungal activity against Saccharomyces cerevisiae ADCDR2 expressing Candida albicans CDR2 efflux pump in YNPG medium containing 1 mg/ml […] after 24 hrs by microdilution method; format: functional; conditions: ADCDR2, 24 h
Saccharomyces cerevisiae [28] = experiment: Antifungal activity against Saccharomyces cerevisiae ADCDR1 expressing Candida albicans CDR1 efflux pump in YNPG medium containing 1 mg/ml […] after 24 hrs by microdilution method; format: functional; conditions: ADCDR1, 24 h
Saccharomyces cerevisiae [29] = experiment: Antifungal activity against wild type Saccharomyces cerevisiae ATCC 9763 in YNPG medium containing 1 mg/ml […] after 24 hrs by microdilution method; format: functional; conditions: ATCC 9763, 24 h
Saccharomyces cerevisiae [30] = experiment: Antifungal activity against Saccharomyces cerevisiae ADMDR1 expressing Candida albicans MDR1 efflux pump in YNPG medium containing 1 mg/ml […] after 24 hrs by microdilution method; format: functional; conditions: ADMDR1, 24 h
Saccharomyces cerevisiae [31] = experiment: Antifungal activity against Saccharomyces cerevisiae AD12345678 in YNPG medium containing 1 mg/ml […] after 24 hrs by microdilution method; format: functional; conditions: AD12345678, 24 h

Row | Compound | Stability (Candida albicans [2]) | Stability (Candida albicans [5]) | Drug uptake (Saccharomyces cerevisiae [6]) | MIC (Saccharomyces cerevisiae [7]) | MIC (Candida albicans [8]) | MIC (Saccharomyces cerevisiae [10]) | Drug uptake (Saccharomyces cerevisiae [11]) | Drug uptake (Saccharomyces cerevisiae [12]) | Drug uptake (Saccharomyces cerevisiae [14]) | MIC (Saccharomyces cerevisiae [15]) | MIC (Candida albicans [16]) | MIC (Candida albicans [17]) | MIC (Saccharomyces cerevisiae [18]) | Drug uptake (Saccharomyces cerevisiae [19]) | MIC (Saccharomyces cerevisiae [20]) | Stability (Candida albicans [21]) | Drug uptake (Saccharomyces cerevisiae [22]) | Drug uptake (Saccharomyces cerevisiae [23]) | MIC (Candida albicans [24]) | MIC (Candida albicans [26]) | further results
1 | CC(C)C[C@H](N)C(=O)N[C@@H](Cc1cccc(F)c1)C(=O)O (H-Leu-[Phe(3-F)]-OH) | 20 nmol/min | 20 nmol/min | 0.87 nmol/min/mg | 8 µg/mL (≈ 27 µM) | 128 µg/mL (≈ 432 µM) | 256 µg/mL (≈ 864 µM) | 0.84 nmol/min/mg | 0.79 nmol/min/mg | 2.37 nmol/min/mg | 256 µg/mL (≈ 864 µM) | 64 µg/mL (≈ 216 µM) | 64 µg/mL (≈ 216 µM) | 4 µg/mL (≈ 13.5 µM) | 2.23 nmol/min/mg | 256 µg/mL (≈ 864 µM) | 20 nmol/min | 1.95 nmol/min/mg | 0.79 nmol/min/mg | 64 µg/mL (≈ 216 µM) | 8 µg/mL (≈ 27 µM) | Stability (Saccharomyces cerevisiae [1]): 14 nmol/min; Stability (Saccharomyces cerevisiae [3]): 14 nmol/min; Stability (Saccharomyces cerevisiae [4]): 14 nmol/min; Stability (Saccharomyces cerevisiae [9]): 14 nmol/min; Stability (Saccharomyces cerevisiae [13]): 14 nmol/min; Drug uptake (Saccharomyces cerevisiae [25]): 1.82 nmol/min/mg
2 | [N-]=[N+]=CC(=O)OC[C@H](N)C(=O)O [AZASERINE] | – | – | – | – | 16 µg/mL (≈ 92.4 µM) | – | 1.7 nmol/min/mg | – | 1.92 nmol/min/mg | – | 32 µg/mL (≈ 185 µM) | 16 µg/mL (≈ 92.4 µM) | – | – | – | – | 2.15 nmol/min/mg | 1.75 nmol/min/mg | 32 µg/mL (≈ 185 µM) | 16 µg/mL (≈ 92.4 µM) | MIC (Saccharomyces cerevisiae [27]): 1 µg/mL (≈ 5.78 µM); MIC (Saccharomyces cerevisiae [28]): 1 µg/mL (≈ 5.78 µM); MIC (Saccharomyces cerevisiae [29]): 2 µg/mL (≈ 11.6 µM); MIC (Saccharomyces cerevisiae [30]): 2 µg/mL (≈ 11.6 µM); MIC (Saccharomyces cerevisiae [31]): 2 µg/mL (≈ 11.6 µM)
3 | NC(Cc1cccc(F)c1)C(=O)O (stereo not given) [M-FLUOROPHENYLALANINE] | – | – | – | – | 128 µg/mL (≈ 699 µM) | – | 1.63 nmol/min/mg | – | 1.86 nmol/min/mg | – | 128 µg/mL (≈ 699 µM) | 256 µg/mL (≈ 1400 µM) | – | – | – | – | 2.57 nmol/min/mg | 1.78 nmol/min/mg | 128 µg/mL (≈ 699 µM) | 128 µg/mL (≈ 699 µM) | MIC (Saccharomyces cerevisiae [27]): 16 µg/mL (≈ 87.3 µM); MIC (Saccharomyces cerevisiae [28]): 16 µg/mL (≈ 87.3 µM); MIC (Saccharomyces cerevisiae [29]): 32 µg/mL (≈ 175 µM); MIC (Saccharomyces cerevisiae [30]): 32 µg/mL (≈ 175 µM); MIC (Saccharomyces cerevisiae [31]): 32 µg/mL (≈ 175 µM)
4 | C[C@@H]([C@H](N)C(=O)N[C@H](C(=O)O)[C@H]1O[C@@H](n2ccc(=O)[nH]c2=O)[C@H](O)[C@@H]1O)[C@H](O)c1ccc(O)cn1 [NIKKOMYCIN] | 0.3 nmol/min | 0.3 nmol/min | 0.34 nmol/min/mg | 16 µg/mL (≈ 32.3 µM) | 16 µg/mL (≈ 32.3 µM) | 128 µg/mL (≈ 258 µM) | 0.32 nmol/min/mg | 0.32 nmol/min/mg | 0.97 nmol/min/mg | 128 µg/mL (≈ 258 µM) | 8 µg/mL (≈ 16.1 µM) | 32 µg/mL (≈ 64.6 µM) | 16 µg/mL (≈ 32.3 µM) | 0.88 nmol/min/mg | 128 µg/mL (≈ 258 µM) | 0.3 nmol/min | 1.08 nmol/min/mg | 0.33 nmol/min/mg | 8 µg/mL (≈ 16.1 µM) | 4 µg/mL (≈ 8.07 µM) | Drug uptake (Saccharomyces cerevisiae [25]): 0.98 nmol/min/mg
